ChEMBL document CHEMBL2169749 (J Med Chem, 2012)
In brackets after ≈: the same amount, converted by molar mass.

Legend:
[1] = Total clearance in Sprague-Dawley rat at 1 mg/kg, iv; type: ADME, organism-based; set-up: dose 1 mg/kg, route intravenous; settings: in vivo
Procedure, shortened: (§1)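 Sprague-Dawley rats given 1 mg/kg iv and po, compound dissolved in PEG400. Plasma obtained by centrifugation of collected blood, drug levels quantified by LC/MS/MS. Values are mean ± SD of n = 3.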

[2] = Volume of distribution at steady state in Sprague-Dawley rat at 1 mg/kg, iv; type: ADME, organism-based; set-up: dose 1 mg/kg, route intravenous; settings: in vivo, read-out: Vdss; procedure, shortened: as §1
Rattus norvegicus [3] = assay: Antiinflammatory activity in Lewis rat assessed as suppression of Mycobacterium tuberculosis adjuvant-induced paw edema at 1 mg/kg, po administered QD from days 15 to 24 post adjuvant-challenge measured on day 25 relative to vehicle-treated control; type: functional
Procedure, shortened: (§2)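 Female Lewis rats, 7 weeks old; arthritis induced on day 0 by 0.5 mg M. tuberculosis in 50 μL liquid paraffin injected into right hind footpad. Randomized on day 15 (n ≥ 5) by left hind paw volume increase and body weight; drug suspended in 0.5% methylcellulose given orally once daily days 15–24. Left hind paw volume measured day 25 by water displacement plethysmometry; edema expressed as percentage of control.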

Rattus norvegicus [4] = assay: Antiinflammatory activity in rat assessed as inhibition of LPS-induced TNFalpha production at 1 mg/kg, po administered 4 hrs prior to LPS-challenge measured after 1 to 1.5 hrs by ELISA relative to vehicle-treated control; type: functional
Procedure, shortened: (§3)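 Rats dosed orally with compound suspended in 0.5% methylcellulose/0.1% Tween-80, 4 h before LPS (10 μg/animal, ip). At 1.0 or 1.5 h after LPS, retro-orbital blood collected into heparin under anesthesia. Plasma diluted one-fifth and assayed by rat TNF-α ELISA. Percent inhibition taken relative to vehicle group (n = 3−4).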

[5] = (§4) Oral bioavailability in Sprague-Dawley rat at 1 mg/kg; type: ADME, organism-based; settings: Sprague-Dawley, in vivo; procedure, shortened: as §1
[6] = (§5) AUC in Sprague-Dawley rat at 1 mg/kg, po; type: ADME, organism-based, Plasma; set-up: dose 1 mg/kg, route oral; settings: Sprague-Dawley, plasma; procedure, shortened: as §1
[7] = Permeability of the compound by PAMPA assay at pH 6.5; type: ADME; settings: read-out: permeability
Procedure, shortened: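 PAMPA with pION membrane lipid, donor buffer pH 6.5, n = 2.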

THP-1 = assay: Antiinflammatory activity in human THP1 cells assessed as inhibition of LPS-induced TNFalpha production after 20 hrs; type: functional, cell-based; settings: THP-1, 20 h
Procedure, shortened: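 THP-1 human monocytic cells kept in RPMI 1640 with 10% FBS, penicillin and streptomycin at 37 °C, 5% CO2. Cells (1 × 10^5/well) stimulated with LPS (10 μg/mL final, E. coli 055:B5) with compound or 0.1% DMSO vehicle for 20 h at 37 °C. Supernatant TNF-α compared with DMSO control. IC50 given as mean of triplicate experiments.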

[8] = Half life in Sprague-Dawley rat at 1 mg/kg, iv; type: ADME, organism-based; set-up: dose 1 mg/kg, route intravenous; settings: in vivo; procedure, shortened: as §1
Rattus norvegicus [9] = assay: Antiinflammatory activity in rat assessed as inhibition of LPS-induced TNFalpha production at 3.2 mg/kg, po administered 4 hrs prior to LPS-challenge measured after 1 to 1.5 hrs by ELISA relative to vehicle-treated control; type: functional; procedure, shortened: as §3
[10] = Intrinsic clearance in rat liver microsomes in presence of NADPH; type: ADME, Microsome; settings: read-out: CLH
Procedure, shortened: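 Incubation with rat liver microsomes in the presence of an NADPH-generating system, n = 2.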

[11] = Half life in rat liver homogenate; type: ADME, tissue-based
Rattus norvegicus [12] = assay: as §4; type: ADME, organism-based; settings: in vivo; procedure, shortened: as §1
Rattus norvegicus [13] = assay: as §5; type: ADME, organism-based, Plasma; set-up: dose 1 mg/kg, route oral; settings: in vivo; procedure, shortened: as §1
Cytochrome P450 2C19 = Cytochrome P450 2C19 (Homo sapiens, UniProt P33261); assay: Inhibition of CYP2C19; type: ADME
[14] = biological target: Voltage-gated inwardly rectifying potassium channel KCNH2 (Homo sapiens, UniProt Q12809); assay: Inhibition of human ERG by Rb ion flux assay
Cytochrome P450 2C9 = Cytochrome P450 2C9 (Homo sapiens, UniProt P11712); assay: Inhibition of CYP2C9; type: ADME
Cytochrome P450 1A2 = biological target: T1, Cytochrome P450 1A2 (Homo sapiens, UniProt P05177); assay: Inhibition of CYP1A2; type: ADME
T1 sequence (P05177 whole entry): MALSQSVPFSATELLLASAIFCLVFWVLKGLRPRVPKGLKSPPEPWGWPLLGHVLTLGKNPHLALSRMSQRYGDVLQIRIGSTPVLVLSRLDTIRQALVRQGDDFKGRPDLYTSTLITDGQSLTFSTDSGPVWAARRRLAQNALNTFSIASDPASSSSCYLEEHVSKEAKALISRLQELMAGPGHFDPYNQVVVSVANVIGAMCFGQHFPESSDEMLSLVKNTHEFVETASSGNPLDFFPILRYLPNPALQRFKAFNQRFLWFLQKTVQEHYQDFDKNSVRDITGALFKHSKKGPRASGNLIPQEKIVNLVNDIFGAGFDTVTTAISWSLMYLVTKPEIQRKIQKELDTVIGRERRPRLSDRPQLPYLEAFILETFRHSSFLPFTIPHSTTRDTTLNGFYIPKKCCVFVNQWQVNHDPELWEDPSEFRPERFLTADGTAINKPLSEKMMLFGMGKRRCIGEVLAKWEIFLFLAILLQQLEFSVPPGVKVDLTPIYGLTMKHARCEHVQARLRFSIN

Cytochrome P450 2D6 = Cytochrome P450 2D6 (Homo sapiens, UniProt P10635); assay: Inhibition of CYP2D6; type: ADME
Rattus norvegicus [15] = assay: Antiinflammatory activity in po dosed rat assessed as inhibition of LPS-induced TNFalpha production administered 4 hrs prior to LPS-challenge measured after 1 to 1.5 hrs by ELISA relative to vehicle-treated control; type: functional; procedure, shortened: as §3
[16] = biological target: Mitogen-activated protein kinase 14 (Homo sapiens, UniProt Q16539); assay: Inhibition of human MAPK p38alpha by Z'-LYTE assay
Procedure, shortened: (§6)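 Human p38α or p38β kinase activity measured by Z′-Lyte kinase assay system.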

[17] = biological target: Mitogen-activated protein kinase 9 (Homo sapiens, UniProt P45984); assay: Inhibition of human recombinant JNK2alpha2-mediated ATF-2 phosphorylation after 30 mins by immunoblotting method
Rattus norvegicus [18] = assay: Antiinflammatory activity in po dosed Lewis rat assessed as suppression of Mycobacterium tuberculosis adjuvant-induced paw edema administered QD from days 15 to 24 post adjuvant-challenge measured on day 25 relative to vehicle-treated control; type: functional; settings: 600 h; procedure, shortened: as §2
[19] = biological target: Mitogen-activated protein kinase 11 (Homo sapiens, UniProt Q15759); assay: Inhibition of human MAPK p38beta by Z'-LYTE assay; procedure, shortened: as §6
[20] = Solubility of the compound at pH 6.8; type: physicochemical; settings: buffer

Chain of Voltage-gated inwardly rectifying potassium channel KCNH2 (Q12809 whole entry): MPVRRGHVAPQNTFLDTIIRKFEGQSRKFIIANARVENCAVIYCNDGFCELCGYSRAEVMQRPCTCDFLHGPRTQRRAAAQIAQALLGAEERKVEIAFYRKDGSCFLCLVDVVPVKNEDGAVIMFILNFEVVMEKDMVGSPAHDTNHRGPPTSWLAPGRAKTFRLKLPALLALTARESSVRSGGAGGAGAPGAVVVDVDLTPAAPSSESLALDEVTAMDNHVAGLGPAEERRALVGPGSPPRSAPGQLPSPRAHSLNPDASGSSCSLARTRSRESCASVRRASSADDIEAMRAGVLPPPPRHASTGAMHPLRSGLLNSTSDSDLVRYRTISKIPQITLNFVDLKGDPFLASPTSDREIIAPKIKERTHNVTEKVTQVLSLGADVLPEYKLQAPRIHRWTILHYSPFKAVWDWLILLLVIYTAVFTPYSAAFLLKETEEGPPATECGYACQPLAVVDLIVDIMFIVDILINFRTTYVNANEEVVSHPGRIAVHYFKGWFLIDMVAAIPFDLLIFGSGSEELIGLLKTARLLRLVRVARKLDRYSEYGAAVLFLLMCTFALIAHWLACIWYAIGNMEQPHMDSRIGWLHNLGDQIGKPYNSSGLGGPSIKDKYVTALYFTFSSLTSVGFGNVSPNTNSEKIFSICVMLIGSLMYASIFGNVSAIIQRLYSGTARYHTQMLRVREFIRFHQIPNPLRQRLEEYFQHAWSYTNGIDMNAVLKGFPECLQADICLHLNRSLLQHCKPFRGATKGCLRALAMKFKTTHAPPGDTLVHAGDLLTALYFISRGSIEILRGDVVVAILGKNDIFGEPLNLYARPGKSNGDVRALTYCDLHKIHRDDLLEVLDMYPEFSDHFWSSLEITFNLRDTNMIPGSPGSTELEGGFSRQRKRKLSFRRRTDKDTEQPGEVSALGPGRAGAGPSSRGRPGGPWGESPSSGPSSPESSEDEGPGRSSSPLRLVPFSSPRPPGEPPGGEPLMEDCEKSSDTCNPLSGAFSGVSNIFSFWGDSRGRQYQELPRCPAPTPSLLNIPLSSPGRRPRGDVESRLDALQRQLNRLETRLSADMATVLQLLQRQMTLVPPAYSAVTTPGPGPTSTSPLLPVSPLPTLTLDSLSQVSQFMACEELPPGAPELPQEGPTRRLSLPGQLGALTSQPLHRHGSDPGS
Chain of Mitogen-activated protein kinase 9 (P45984 whole entry): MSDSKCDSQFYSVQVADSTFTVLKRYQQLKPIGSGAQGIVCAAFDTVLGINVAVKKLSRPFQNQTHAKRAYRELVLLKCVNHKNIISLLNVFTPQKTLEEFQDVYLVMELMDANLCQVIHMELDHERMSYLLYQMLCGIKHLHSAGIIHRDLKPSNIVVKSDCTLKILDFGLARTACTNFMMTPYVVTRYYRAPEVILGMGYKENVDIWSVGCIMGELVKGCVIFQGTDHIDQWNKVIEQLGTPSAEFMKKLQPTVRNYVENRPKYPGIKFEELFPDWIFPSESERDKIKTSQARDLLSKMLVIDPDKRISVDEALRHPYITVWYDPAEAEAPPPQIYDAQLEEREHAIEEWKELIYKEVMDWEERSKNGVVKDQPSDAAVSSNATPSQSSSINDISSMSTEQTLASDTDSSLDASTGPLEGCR
Chain of Mitogen-activated protein kinase 11 (Q15759 whole entry): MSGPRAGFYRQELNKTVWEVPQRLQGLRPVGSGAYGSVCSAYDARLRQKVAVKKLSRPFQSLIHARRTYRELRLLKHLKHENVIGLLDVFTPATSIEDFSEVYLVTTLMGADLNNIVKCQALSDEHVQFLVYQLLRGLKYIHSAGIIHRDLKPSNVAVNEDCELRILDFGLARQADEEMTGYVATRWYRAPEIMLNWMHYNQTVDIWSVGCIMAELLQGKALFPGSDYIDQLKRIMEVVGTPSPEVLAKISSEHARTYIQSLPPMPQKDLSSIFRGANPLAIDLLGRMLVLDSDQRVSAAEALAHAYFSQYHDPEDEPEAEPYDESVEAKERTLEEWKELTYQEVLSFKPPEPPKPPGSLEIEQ
Chain of Cytochrome P450 2D6 (P10635 whole entry): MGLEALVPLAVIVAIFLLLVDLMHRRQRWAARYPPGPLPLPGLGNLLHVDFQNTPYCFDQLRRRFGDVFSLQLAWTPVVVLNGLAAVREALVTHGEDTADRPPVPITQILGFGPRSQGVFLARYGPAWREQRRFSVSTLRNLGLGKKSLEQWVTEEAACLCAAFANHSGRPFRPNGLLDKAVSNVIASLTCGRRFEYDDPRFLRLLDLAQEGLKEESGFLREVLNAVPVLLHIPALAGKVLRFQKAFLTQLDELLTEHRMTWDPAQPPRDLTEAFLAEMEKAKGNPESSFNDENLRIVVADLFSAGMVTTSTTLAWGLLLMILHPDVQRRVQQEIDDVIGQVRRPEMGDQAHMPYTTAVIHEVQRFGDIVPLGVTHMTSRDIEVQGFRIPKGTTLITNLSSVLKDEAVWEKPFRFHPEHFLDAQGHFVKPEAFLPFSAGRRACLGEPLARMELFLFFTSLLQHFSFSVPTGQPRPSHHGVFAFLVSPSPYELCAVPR
Chain of Cytochrome P450 2C9 (P11712 whole entry): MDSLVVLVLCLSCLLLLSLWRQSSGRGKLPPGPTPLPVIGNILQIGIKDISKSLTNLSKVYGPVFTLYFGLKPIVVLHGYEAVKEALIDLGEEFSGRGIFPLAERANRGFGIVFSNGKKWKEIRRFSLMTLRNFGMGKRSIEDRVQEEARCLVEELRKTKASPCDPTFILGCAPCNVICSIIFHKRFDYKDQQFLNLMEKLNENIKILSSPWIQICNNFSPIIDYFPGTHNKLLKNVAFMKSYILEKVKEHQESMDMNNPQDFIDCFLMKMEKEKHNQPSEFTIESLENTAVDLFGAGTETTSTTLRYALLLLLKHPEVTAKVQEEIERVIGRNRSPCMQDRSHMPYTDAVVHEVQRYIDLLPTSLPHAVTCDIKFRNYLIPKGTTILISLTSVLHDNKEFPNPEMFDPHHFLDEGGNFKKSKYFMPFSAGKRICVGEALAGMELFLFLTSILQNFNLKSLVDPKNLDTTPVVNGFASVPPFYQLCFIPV
Chain of Cytochrome P450 2C19 (P33261 whole entry): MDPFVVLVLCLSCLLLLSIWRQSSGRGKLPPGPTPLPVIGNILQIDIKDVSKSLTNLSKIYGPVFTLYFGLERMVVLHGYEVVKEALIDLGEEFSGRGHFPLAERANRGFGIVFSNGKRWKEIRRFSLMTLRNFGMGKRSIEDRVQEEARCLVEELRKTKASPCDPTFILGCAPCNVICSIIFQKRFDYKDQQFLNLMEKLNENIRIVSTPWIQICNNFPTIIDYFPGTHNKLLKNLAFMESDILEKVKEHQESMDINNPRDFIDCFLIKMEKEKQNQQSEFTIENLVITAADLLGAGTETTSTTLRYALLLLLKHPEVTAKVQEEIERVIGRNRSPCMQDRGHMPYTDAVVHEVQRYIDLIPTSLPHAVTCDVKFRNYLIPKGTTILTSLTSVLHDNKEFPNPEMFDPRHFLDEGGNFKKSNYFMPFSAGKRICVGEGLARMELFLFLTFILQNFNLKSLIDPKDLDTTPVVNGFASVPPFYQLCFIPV
Chain of Mitogen-activated protein kinase 14 (Q16539 whole entry, looked up): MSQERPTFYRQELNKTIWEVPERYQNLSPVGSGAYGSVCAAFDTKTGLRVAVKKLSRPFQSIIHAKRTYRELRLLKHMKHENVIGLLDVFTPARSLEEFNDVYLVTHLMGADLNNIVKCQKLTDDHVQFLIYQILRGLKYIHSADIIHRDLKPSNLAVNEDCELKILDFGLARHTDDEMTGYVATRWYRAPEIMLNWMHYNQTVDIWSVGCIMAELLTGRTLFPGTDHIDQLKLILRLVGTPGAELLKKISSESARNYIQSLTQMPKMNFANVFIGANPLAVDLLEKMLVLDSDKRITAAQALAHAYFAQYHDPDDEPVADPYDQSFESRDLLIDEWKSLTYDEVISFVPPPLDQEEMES

## Cc1ccccc1-n1nc(-c2c(-c3ccc(F)cc3)nn3c2N[C@H](CO)CC3)ccc1=O
[1]
  clearance: 3.8 mL/min/kg
[2]
  Vd: 0.98 L/kg
Rattus norvegicus [3]
  Activity: 62.3%
Rattus norvegicus [4]
  inhibition in vivo at 1 mg/kg: 98%
[5]
  bioavailability: 100%
[6]
  AUC: 4500 ng·h/mL
[7]
  Papp: 22 ×10⁻⁶ cm/s
THP-1
  IC50: 0.37 nM
[8]
  half-life: 5.95 h

## Cc1ccccc1-n1nc(-c2c(-c3ccc(F)cc3)nn3cc(CO)cnc23)ccc1=O
Rattus norvegicus [4]
  inhibition in vivo at 1 mg/kg: 11%
THP-1
  IC50: 23 nM

## O=c1ccc(-c2c(-c3ccccc3)nn3ccccc23)nn1CC1(O)CCCCC1
Rattus norvegicus [9]
  inhibition in vivo at 3.2 mg/kg: 43%
THP-1
  IC50: 14 nM
[10]
  CLint scaled: 195 mL/min/kg

## CNc1c(-c2ccc(=O)n(-c3ccccc3C)n2)c(-c2ccc(F)cc2)nn1C
[1]
  clearance: 20.6 mL/min/kg
[2]
  Vd: 0.65 L/kg
[11]
  half-life: 0.66 h
Rattus norvegicus [3]
  Activity: 37%
Rattus norvegicus [4]
  inhibition in vivo at 1 mg/kg: 86%
[5]
  bioavailability: 28.6%
[6]
  AUC: 235 ng·h/mL
[7]
  Papp: 30 ×10⁻⁶ cm/s
THP-1
  IC50: 6 nM
[8]
  half-life: 0.66 h
[10]
  CLint scaled: 213 mL/min/kg

## Cc1ccccc1-n1nc(-c2c(-c3ccc(F)cc3)nn3c2NCC3)ccc1=O
THP-1
  IC50: 106 nM

## Cc1ccccc1-n1nc(-c2c(-c3ccc(F)cc3)nn3c2NCCC3)ccc1=O
Rattus norvegicus [4]
  inhibition in vivo at 1 mg/kg: 93%
[7]
  Papp: 30 ×10⁻⁶ cm/s
THP-1
  IC50: 1 nM
[10]
  CLint scaled: 94 mL/min/kg

## Cc1ccccc1-n1nc(-c2c(-c3ccc(F)cc3)nn3c2OCCC3)ccc1=O
Rattus norvegicus [4]
  inhibition in vivo at 1 mg/kg: 33%
THP-1
  IC50: 10 nM

## Cc1ccccc1-n1nc(-c2c(-c3ccc(F)cc3)nn3c2NC[C@@H](O)C3)ccc1=O
[2]
  Vd: 1.23 L/kg
Rattus norvegicus [3]
  Activity: 61.4%
Rattus norvegicus [4]
  inhibition in vivo at 1 mg/kg: 94%
Rattus norvegicus [12]
  F: 67.7%
Rattus norvegicus [13]
  AUC: 763 ng·h/mL
[7]
  Papp: 16 ×10⁻⁶ cm/s
THP-1
  IC50: 0.85 nM
[8]
  half-life: 3.89 h

## Cc1ccccc1-n1nc(-c2c(-c3ccc(F)cc3)nn3c2NC[C@H](O)C3)ccc1=O
[2]
  Vd: 4.21 L/kg
Rattus norvegicus [3]
  Activity: 51%
Rattus norvegicus [4]
  inhibition in vivo at 1 mg/kg: 89%
Rattus norvegicus [12]
  F: 81%
Rattus norvegicus [13]
  AUC: 457 ng·h/mL
[7]
  Papp: 17 ×10⁻⁶ cm/s
THP-1
  IC50: 1.8 nM
[8]
  half-life: 9.01 h

## Cc1ccccc1-n1nc(-c2c(-c3ccc(F)cc3)nn3c2NC[C@H](CO)C3)ccc1=O
[2]
  Vd: 1.11 L/kg
Rattus norvegicus [3]
  Activity: 59.7%
Rattus norvegicus [4]
  inhibition in vivo at 1 mg/kg: 92%
Rattus norvegicus [12]
  F: 103.6%
Rattus norvegicus [13]
  AUC: 1217 ng·h/mL
THP-1
  IC50: 0.95 nM
[8]
  half-life: 3.82 h

## Cc1ccccc1-n1nc(-c2c(-c3ccc(F)cc3)nn3c2NCC(CN2CCN(C)CC2)C3)ccc1=O (centres undefined)
Rattus norvegicus [4]
  inhibition in vivo at 1 mg/kg: 88%
[7]
  Papp: 21 ×10⁻⁶ cm/s
THP-1
  IC50: 1.1 nM

## Cc1ccccc1-n1nc(-c2c(-c3ccc(F)cc3)nn3c2N[C@@H](CO)CC3)ccc1=O
Rattus norvegicus [4]
  inhibition in vivo at 1 mg/kg: 98%
[7]
  Papp: 23 ×10⁻⁶ cm/s
THP-1
  IC50: 0.46 nM

## Cc1ccccc1-n1nc(-c2c(-c3ccc(F)cc3)nn3c2NC[C@@H](CO)C3)ccc1=O [AS1940477]
Cytochrome P450 2C19
  IC50: > 50000 nM
[14]
  IC50: > 100000 nM
[2]
  Vd: 0.77 L/kg
Rattus norvegicus [3]
  Activity: 71.3%
Cytochrome P450 2C9
  IC50: 19000 nM
Rattus norvegicus [4]
  inhibition in vivo at 1 mg/kg: 92%
Cytochrome P450 1A2
  IC50: > 50000 nM
Cytochrome P450 2D6
  IC50: > 50000 nM
Rattus norvegicus [15]
  ED50: 0.05 mg/kg
[16]
  IC50: 11 nM
Rattus norvegicus [12]
  F: 61.8%
[17]
  IC50: > 10000 nM
Rattus norvegicus [13]
  AUC: 1518 ng·h/mL
Rattus norvegicus [18]
  ED30: 0.15 mg/kg
[19]
  IC50: 36 nM
[7]
  Papp: 19.7 ×10⁻⁶ cm/s
THP-1
  IC50: 0.6 nM
[8]
  half-life: 5.15 h
[20]
  solubility: 42 µg/mL (≈ 97.3 µM)

## Cc1ccc(-n2nc(C(C)(C)C)cc2NC(=O)Nc2ccc(OCCN3CCOCC3)c3ccccc23)cc1 [DORAMAPIMOD]
Rattus norvegicus [15]
  ED50: 2.6 mg/kg
Rattus norvegicus [18]
  ED30: 5.8 mg/kg

## O=c1ncn2nc(Sc3ccc(F)cc3F)ccc2c1-c1c(Cl)cccc1Cl [NEFLAMAPIMOD]
Rattus norvegicus [15]
  ED50: 39.9 mg/kg
Rattus norvegicus [18]
  ED30: 92 mg/kg
